Sampled rows, rich in hits. Any-hit rate of the full collection: about 3.1%.
NadD inh: inhibitors of Staphylococcus aureus NadD. AID 602399. actives 0.78% (n = 360,000). purified NadD enzyme, colorimetric absorbance read-out. inhibition, % at 20 µM; in the data active means inhibition above about 26%
PP5 primary: PP5 (human) phosphatase inhibition | P53041 | purified PP5c, OMFP substrate fluorescence | inhibition, % at 6.7 µM | actives 0.18% (n = 320,000);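 active means inhibition above the campaign's mean inhibition across all tested compounds plus 3 SD, cut at about 9.5% in these data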;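 further: 0% = DMSO only and 100% = 100 µM cantharidin control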
core dimer inh: HCV core protein dimerization inhibition. TR-FRET GST/Flag-core106 dimerization, 1536-well. inhibition, % at 5 µM. actives 0.33% (n = 300,000). AID 1899;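 active means inhibition above the mean of all tested compounds plus 3 SD, set per screening campaign, cut at about 45% in these data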
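assay system = GST-tagged and Flag-tagged HCV core protein residues 1-106 | controls = unlabelled core106 and no-GST-core106 wells | incubation = compound-protein-antibody incubation 4 h at 22.5 °C | probe or stimulus = Eu donor and XL665 acceptor anti-tag antibodies | read-out = % inhibition based on acceptor/donor emission ratio | signal = TR-FRET 671 and 617 nm emission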
CTSL1 counter: counter-screen for PFM18AAP inhibitors: inhibitors of F. hepatica cathepsin L1. recombinant F. hepatica cathepsin L1, Z-Leu-Arg-MCA fluorescence. inhibition, % at 5.96 µM. actives 0.49% (n = 300,000);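 active means inhibition above the mean of all tested compounds plus 3 SD, set per screening campaign, cut at about 17% in these data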;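 further: 0% = plate median of test compound wells and 100% = 1 µM Z-Phe-Ala-diazomethylketone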
Myeloid diff 2: compounds promoting myeloid differentiation; ER-HoxA9 myeloid progenitors, lysozyme-GFP differentiation, flow cytometry; calls only at 10 µM; actives 1% (n = 360,000);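 active means normalized GFP-positive differentiation at or above the plate's own cutoff, the solvent-only control mean plus 3 SD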;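 further: cells exposed to compound for four days before flow analysis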
PP1 inh: counter-screen for PP5 inhibitors: inhibitors of human PP1-alpha; P62136; purified PP1alpha, OMFP fluorescence; inhibition, % at 6.7 µM; actives 0.9% (n = 320,000);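 active means inhibition above the mean inhibition of all tested compounds plus 3 SD, computed separately for each screening campaign, cut at about 15% in these data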
Target sequence (P62136 whole entry, looked up): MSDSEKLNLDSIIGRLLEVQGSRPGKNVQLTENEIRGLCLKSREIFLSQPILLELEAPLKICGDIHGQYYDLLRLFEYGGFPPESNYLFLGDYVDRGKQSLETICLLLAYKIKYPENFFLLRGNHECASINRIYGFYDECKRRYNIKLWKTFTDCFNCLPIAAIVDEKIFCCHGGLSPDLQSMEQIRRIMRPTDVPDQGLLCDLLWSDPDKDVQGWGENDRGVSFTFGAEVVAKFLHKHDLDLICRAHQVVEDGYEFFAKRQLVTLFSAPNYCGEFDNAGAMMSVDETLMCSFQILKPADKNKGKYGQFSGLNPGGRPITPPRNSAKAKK
Numbers without * were called inactive; i = inactive; x = no result given; + = active, no number.

SMILES | NadD inh | PP5 primary | core dimer inh | CTSL1 counter | Myeloid diff 2 | PP1 inh
CCCN1C(=O)/C(=C/c2ccc(N3CCCC3)c(C)c2)NC1=S | 6 | -2 | -4 | 1 | + | 1
Cn1nnnc1Sc1ncnc2scc(-c3ccccc3Br)c12 | -3 | 2 | x | x | + | -6
O=C(Nc1cccc(/C=C/c2ccccn2)c1)c1cc(Cl)ccn1 | 9 | 1 | 18 | 2 | i | 4
COc1ccc(/C=N\NC(=O)c2ccc(F)cc2)cc1COc1cc(F)ccc1[N+](=O)[O-] | 12 | x | x | x | i | x
N#C/C(=C\c1ccc(-c2ccc(F)cc2)o1)C(=O)Nc1nc(-c2cccs2)cs1 | 26 | 2 | 44 | 4 | i | 15*
CN(CC(=O)Nc1cc(S(=O)(=O)N2CCCCCC2)ccc1Cl)Cc1ccc2c(c1)OCO2 | 2 | 3 | x | x | i | 8
CC1N(C)c2cccc3cccc(c23)N1C | 14 | 0 | -37 | 3 | + | 0
COC(=O)c1sc(N2C(=O)C(O)=C(C(=O)c3ccc(C)o3)C2c2ccc(F)cc2)nc1C (centres undefined) | 19 | 4 | -8 | 2 | i | 17*
O=C(COC(=O)C1CC2CCCC(C1)C2=O)Nc1ccccc1 (centres undefined) | -4 | -2 | x | x | i | 1
CC1C/C(=N\NC(N)=S)c2cc(Cl)ccc2S1 (centres undefined) | 5 | 1 | 2 | 68* | i | 0
CCOc1ccccc1NC(=O)c1cccc(NC(=O)CC(c2ccccc2)c2ccccc2)c1 | -5 | 5 | 12 | 18* | i | 3
Cc1ccc(C2C3CN(C(C)C)CC=C3C(C#N)=C(N)C2(C#N)C#N)cc1 (centres undefined) | 4 | 1 | 5 | 1 | + | -2
Cc1onc(-c2ccccc2Cl)c1C(=O)NCc1ccccc1 | 1 | 3 | -5 | -2 | i | 2
CCN1CCN(c2ccc(S(=O)(=O)N3CCCCC3)cc2NC(=O)/C=C/c2ccc(OC)c(OC)c2)CC1 | 6 | 1 | 0 | -5 | i | 4
COCCCN1C(=O)C(CC(=O)NC2CCCCC2)CC(C(=O)N2CCOCC2)=C1C (centres undefined) | 0 | x | x | x | i | x
COC(=O)c1ccc(C2C(C(=O)c3ccc(C)o3)=C(O)C(=O)N2c2cc(C)on2)cc1 (centres undefined) | 15 | 1 | 11 | 11 | i | 16*
COc1ccc(-n2c(C)cc(/C=C3\SC(=S)NC3=O)c2C)cc1 | 45* | 2 | -32 | 2 | i | 4
COC(=O)Nc1ccc(S(=O)(=O)N2CCCC(C(=O)NC3CCCCC3)C2)cc1 (centres undefined) | 1 | 1 | 2 | -15 | i | -2
Cc1ccc(-c2cc3nc(-c4ccccc4)cc(N4CCC5(CC4)OCCO5)n3n2)cc1 | 21 | 2 | 2 | 5 | i | 0
COc1cc(/C=C/C(=O)O)ccc1O | -5 | 0 | -2 | -2 | i | -4
CCCCCc1cc(=O)oc2c(C(CCN3CCN(c4ccccc4)CC3)c3ccc4c(c3)OCO4)c(OC)cc(OC)c12 (centres undefined) | 13 | 2 | -8 | 33* | i | 13
COc1nc(-c2ccccc2)ccc1-c1noc(-c2ccco2)n1 | 8 | 0 | 3 | -2 | i | -1
COc1ccccc1NS(=O)(=O)c1cc([N+](=O)[O-])ccc1N/N=C/c1c(C)[nH]c2ccccc12 | 28 | 5 | 15 | 2 | + | 0
O=c1oc2ccccc2c(O)c1Cc1cc(Cl)c2cccnc2c1O | -2 | -2 | 4 | 0 | i | 16*
O=C(c1cc(-c2cccc(Cl)c2)on1)N1CCc2ccccc2C1 | -10 | 2 | 0 | -1 | + | -5
CCCc1c(C(=O)N/N=C/c2ccc(OCc3ccc(F)cc3)cc2)nnn1-c1nonc1N | 7 | x | x | x | i | x
C/C(=N\Nc1ccc(S(=O)(=O)Nc2ccccc2)cc1[N+](=O)[O-])c1ccncc1 | x | -2 | 3 | 0 | x | -3
O=C(O)c1cc(S(=O)(=O)N2CCCCC2)ccc1N1CCCC1 | 3 | x | x | x | i | x
CC(=O)NC(Cc1c[nH]c2ccccc12)C(=O)N1CCN(S(=O)(=O)c2ccccc2)CC1 (centres undefined) | -3 | -1 | x | x | i | -5
Cc1cc(C)c(OCC(=O)Nc2nnc(C3CC3)s2)c(C)c1 | 3 | x | x | x | i | x

Bioassay records (PubChem)
